{
  "source": "ChEMBL document CHEMBL3124926",
  "about": "“Identification of highly efficacious glucocorticoid receptor agonists with a potential for reduced clinical bone side effects” (J Med Chem, 2014)",
  "key": {"[1]": {"assay": "Half life in rat at 2 mg/kg, iv and 30 mg/kg, po", "type": "ADME, organism-based", "conditions": "in vivo", "in_short": "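Rat PK: 2 mg/kg iv in 80/20 PEG/water and 30 mg/kg po in 80/18/2 PEG/water/Tween.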"}, "[2]": {"system": "Mus musculus", "assay": "Toxicity in nonimmunized, nondiseased mouse assessed as change in femur cortical thickness at 100 mg/kg, po qd for 35 days relative to 1% methylcellulose-treated control", "conditions": "in vivo, 840 h"}, "[3]": {"system": "Mus musculus", "assay": "Toxicity in collagen-induced B10.RIII mouse arthritis model assessed as change in triglyceride level at 100 mg/kg, po qd for 35 days relative to 1% methylcellulose-treated control", "type": "organism-based", "parameters": "dose 100 mg/kg, route oral", "conditions": "in vivo, 840 h", "in_short": "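Female B10.RIII mice were immunized at 12–15 weeks with porcine type II collagen emulsified in complete Freund's adjuvant (100 μg intradermal, tail base). Animals were enrolled at first arthritis signs, 10 per group, and dosed orally once daily for five weeks in 1% methylcellulose. Paws were scored 1–4 each (max 16), with AUC taken. Serum was collected at day 35. Femur cortical thickness was measured by microCT in non-immunized, age-matched mice given the same dosing.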"}},
  "data": [
    {"smiles": "Cc1ccc(F)cc1C(C)(C)C[C@@](O)(Cc1cc2nnccc2[nH]1)C(F)(F)F", "values": [
      {"measurement": "half-life", "setting": "[1]", "value": 30, "unit": "min"}
    ]},
    {"smiles": "Cc1ccc(F)cc1C(C)(C)C[C@@](O)(Cc1cc2ncncc2[nH]1)C(F)(F)F", "values": [
      {"measurement": "Activity", "setting": "[2]", "value": -6, "unit": "%"},
      {"measurement": "Activity", "setting": "[3]", "value": -14, "unit": "%"}
    ]}
  ]
}
